# Reference: ChEMBL document CHEMBL1914304 (J Med Chem, 2011)
# Legend:
# [1] = biological target: T1, Potassium/sodium hyperpolarization-activated cyclic nucleotide-gated channel 2 (Homo sapiens) (UniProt Q9UL51); experiment: Inhibition of HCN2 at 10 uM after 5 mins by patch clamp assay
# T1 sequence (whole entry): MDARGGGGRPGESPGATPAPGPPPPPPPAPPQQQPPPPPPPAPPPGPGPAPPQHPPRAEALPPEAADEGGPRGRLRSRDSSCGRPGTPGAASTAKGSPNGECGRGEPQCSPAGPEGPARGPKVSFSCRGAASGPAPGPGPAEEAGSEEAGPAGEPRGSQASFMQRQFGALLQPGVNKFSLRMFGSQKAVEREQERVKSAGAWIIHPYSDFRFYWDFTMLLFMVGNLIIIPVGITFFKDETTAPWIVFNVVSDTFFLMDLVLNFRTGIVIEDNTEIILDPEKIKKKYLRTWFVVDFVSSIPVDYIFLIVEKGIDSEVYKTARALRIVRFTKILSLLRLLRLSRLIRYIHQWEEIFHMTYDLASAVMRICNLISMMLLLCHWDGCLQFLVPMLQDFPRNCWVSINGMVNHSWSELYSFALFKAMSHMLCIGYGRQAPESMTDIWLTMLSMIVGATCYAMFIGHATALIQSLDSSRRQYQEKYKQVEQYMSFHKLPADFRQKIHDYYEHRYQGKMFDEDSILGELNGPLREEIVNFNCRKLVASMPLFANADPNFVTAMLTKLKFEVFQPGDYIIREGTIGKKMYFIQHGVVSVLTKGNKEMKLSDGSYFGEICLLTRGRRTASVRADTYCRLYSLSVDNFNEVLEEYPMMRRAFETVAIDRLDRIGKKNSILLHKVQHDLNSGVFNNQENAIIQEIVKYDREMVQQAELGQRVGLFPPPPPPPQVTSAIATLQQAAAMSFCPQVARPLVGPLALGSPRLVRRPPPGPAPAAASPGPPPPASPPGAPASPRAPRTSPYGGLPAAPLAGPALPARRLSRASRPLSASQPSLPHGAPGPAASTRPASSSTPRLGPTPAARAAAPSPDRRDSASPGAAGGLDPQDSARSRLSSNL
# How it was run: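 Cardiac ion channel panel run by a contract lab on an automated parallel patch-clamp system at room temperature. Each of 12 cardiac channels was tested with 10 µM compound for 5 min exposure, in two cells per channel (n ≥ 2). Values are reported as mean % inhibition.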
# [2] = biological target: Sulfonylurea receptor 2, Kir6.2 (Homo sapiens, UniProt O60706+Q14654); experiment: Inhibition of human kir6.2/SUR2A ion channel coexpressed in human HEK293 cells after 5 mins by patch clamp assay; type: cell-based
# How it was run: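 Human KCNJ11 (Kir6.2) and SUR2A were co-expressed in HEK293 cells to give the ATP-sensitive current IKATP. The assay was run at room temperature by automated parallel patch clamp, with dose-response at 0.2, 0.6, 1.6 and 5 µM. Exposure was 5 min per concentration, with each concentration in two cells (n ≥ 2).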
# Sulfonylurea receptor 2, Kir6.2, sequence (Q14654 whole entry): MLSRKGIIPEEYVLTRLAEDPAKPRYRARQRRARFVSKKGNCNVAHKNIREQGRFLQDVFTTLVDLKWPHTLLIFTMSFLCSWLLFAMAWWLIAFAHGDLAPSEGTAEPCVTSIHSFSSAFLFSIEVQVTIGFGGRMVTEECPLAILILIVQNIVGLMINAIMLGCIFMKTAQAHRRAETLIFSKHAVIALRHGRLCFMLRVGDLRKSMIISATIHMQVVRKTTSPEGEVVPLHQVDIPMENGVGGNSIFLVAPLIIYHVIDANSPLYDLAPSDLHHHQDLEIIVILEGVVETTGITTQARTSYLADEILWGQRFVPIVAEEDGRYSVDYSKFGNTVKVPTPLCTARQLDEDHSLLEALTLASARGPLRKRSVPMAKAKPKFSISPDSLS
# Sulfonylurea receptor 2, Kir6.2, sequence (O60706 whole entry): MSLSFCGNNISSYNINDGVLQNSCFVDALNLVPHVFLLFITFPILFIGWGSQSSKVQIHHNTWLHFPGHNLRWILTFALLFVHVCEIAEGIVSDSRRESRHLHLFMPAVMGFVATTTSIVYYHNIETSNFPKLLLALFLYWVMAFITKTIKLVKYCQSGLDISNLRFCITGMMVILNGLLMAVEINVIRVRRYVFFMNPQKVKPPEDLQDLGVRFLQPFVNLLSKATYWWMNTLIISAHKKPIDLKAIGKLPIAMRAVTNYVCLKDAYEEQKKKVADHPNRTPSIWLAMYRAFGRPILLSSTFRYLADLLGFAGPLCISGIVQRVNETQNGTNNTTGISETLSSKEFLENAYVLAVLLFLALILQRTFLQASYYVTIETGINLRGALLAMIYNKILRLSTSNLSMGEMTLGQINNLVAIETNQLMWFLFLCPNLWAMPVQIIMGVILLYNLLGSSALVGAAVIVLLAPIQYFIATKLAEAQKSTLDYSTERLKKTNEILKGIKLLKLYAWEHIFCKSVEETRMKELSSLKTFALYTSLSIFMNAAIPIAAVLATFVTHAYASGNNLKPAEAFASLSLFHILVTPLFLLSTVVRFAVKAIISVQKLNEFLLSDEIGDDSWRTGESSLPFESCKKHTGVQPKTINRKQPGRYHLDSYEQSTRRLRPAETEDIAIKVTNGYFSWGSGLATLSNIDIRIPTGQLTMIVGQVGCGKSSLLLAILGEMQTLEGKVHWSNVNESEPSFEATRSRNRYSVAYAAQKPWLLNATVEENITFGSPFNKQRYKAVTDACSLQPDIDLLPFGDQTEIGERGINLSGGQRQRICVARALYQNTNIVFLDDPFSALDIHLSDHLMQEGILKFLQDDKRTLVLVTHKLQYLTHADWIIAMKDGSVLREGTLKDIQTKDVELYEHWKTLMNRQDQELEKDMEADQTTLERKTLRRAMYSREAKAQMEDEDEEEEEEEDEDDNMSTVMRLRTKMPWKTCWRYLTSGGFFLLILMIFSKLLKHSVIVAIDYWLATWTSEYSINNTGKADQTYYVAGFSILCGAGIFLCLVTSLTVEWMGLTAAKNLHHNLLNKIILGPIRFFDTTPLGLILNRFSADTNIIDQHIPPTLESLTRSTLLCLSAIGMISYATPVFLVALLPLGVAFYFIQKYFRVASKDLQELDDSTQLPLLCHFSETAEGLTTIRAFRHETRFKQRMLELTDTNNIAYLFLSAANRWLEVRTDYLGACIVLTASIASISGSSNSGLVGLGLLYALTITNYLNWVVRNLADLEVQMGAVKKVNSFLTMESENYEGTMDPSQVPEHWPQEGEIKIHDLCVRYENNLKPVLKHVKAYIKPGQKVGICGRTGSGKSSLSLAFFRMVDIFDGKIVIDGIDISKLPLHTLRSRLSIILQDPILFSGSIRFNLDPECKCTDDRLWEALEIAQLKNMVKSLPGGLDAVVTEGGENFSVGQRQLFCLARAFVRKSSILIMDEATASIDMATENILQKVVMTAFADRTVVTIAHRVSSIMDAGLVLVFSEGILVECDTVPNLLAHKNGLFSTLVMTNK
structure (smiles),measurement,setting,value
CCCNCC(O)COc1ccccc1C(=O)CCc1ccccc1 (racemic) [PROPAFENONE],inhibition,[1],47.8%
same,IC50,[2],2200 nM
